Screening data as filed in PubChem BioAssay.
hERG rescue: compounds protecting human hERG from proarrhythmic drug block; Q12809; CHO-hERG, FluxOR thallium flux, dofetilide IC70 present; activation (rescue from dofetilide block), less the hit threshold, % at 10 µM; actives 0.51% (n = 310,000); AID 1511;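 active = activation above the mean of controls blocked by dofetilide plus 5 SD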;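 also: thallium influx through hERG after potassium depolarization seen as dye fluorescence rise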
KCC2 mod: KCC2 (human) Cl- transport modulation | Q9H2X9 | KCC2 cells, thallium flux FluoZin-2 fluorescence | B-score of Tl+ flux slope (higher = more flux/activation; lower = inhibition) at 10 µM | actives 2.2% (n = 190,000);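 active = thallium flux slope and its plate-corrected score both differing from the plate sample mean at a set confidence after two filtering rounds, in either direction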;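 also: slope of fluorescence scaled to starting intensity during 10 to 20 s after thallium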
KCNQ1 inh: blocks the human KCNQ1 potassium channel. CHO-K1 KCNQ1, FluxOR thallium flux fluorescence; hits give high values. actives 1.3% (n = 310,000). B-score at 10 µM. P51787;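 active = compounds whose thallium flux B-score, printed positive for inhibition, exceeds three library SD while starting fluorescence stays within three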;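 also: channel opened by potassium depolarization with thallium stimulus after 20 min compound exposure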
KCNQ1 pot: potentiates or activates the human KCNQ1 potassium channel | B-score at 10 µM | actives 0.35% (n = 310,000) | AID 2648 | CHO-K1 KCNQ1, thallium flux FluxOR fluorescence; hits give high values;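 active = fluorescence ratio B-score, a plate-corrected score, at least three library SD, with initial intensity B-score within 5 SD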
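Material: CHO-K1 cells stably expressing KCNQ1. Medium: assay buffer for compound exposure, DMSO matched across wells. Reagent: K+/Tl+ depolarizing stimulus. Compound dosing: single-concentration screen. Times: 37 °C overnight plating, 90-min dark dye load, 20-min compound pretreatment. Technique: FluxOR Tl+ flux fluorescence.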
KCNK9 block: blocks the human KCNK9 two-pore domain potassium channel | Q9NPC2 | HEK293 KCNK9, FluxOR thallium flux fluorescence; hits give low values | B-score at 10 µM | actives 1.2% (n = 310,000) | AID 488922;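 active = ratio B-score over 3 SD below the library mean, with starting fluorescence within 5 SD of its mean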;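 also: negative B-score means less thallium flux so channel inhibition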
Target sequence (Q9NPC2 whole entry, looked up, the tested form may be a part): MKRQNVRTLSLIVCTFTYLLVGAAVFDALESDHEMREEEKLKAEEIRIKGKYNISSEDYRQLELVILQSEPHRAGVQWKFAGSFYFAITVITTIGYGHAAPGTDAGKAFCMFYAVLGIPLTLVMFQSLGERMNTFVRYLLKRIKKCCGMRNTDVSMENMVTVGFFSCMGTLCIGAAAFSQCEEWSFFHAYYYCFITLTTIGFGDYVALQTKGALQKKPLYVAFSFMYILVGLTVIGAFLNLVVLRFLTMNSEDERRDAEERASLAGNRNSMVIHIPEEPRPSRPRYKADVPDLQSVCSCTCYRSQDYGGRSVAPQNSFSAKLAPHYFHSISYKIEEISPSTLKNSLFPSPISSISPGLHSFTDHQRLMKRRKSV
KCNK3 block: human KCNK3 channel inhibition, primary screen. CHO-KCNK3 thallium flux, FluxOR fluorescence; hits give low values. B-score at 10 µM. actives 0.84% (n = 340,000);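 active = B-score under library mean minus 4 SD, starting fluorescence ratio at most library mean plus 5 SD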;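 also: more negative B-score means stronger inhibition of thallium flux through KCNK3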
KCNK9 inh conf: confirmation of human KCNK9 potassium channel inhibitors. shares compounds with KCNK9 block. HEK293 KCNK9 cells, FluxOR thallium flux fluorescence. inhibition, % at 10 µM. actives 43% (n = 4,900). AID 492992;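 active = thallium signal inhibited by more than 5 SD of the compound-free buffer control wells, on both duplicate plates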;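 also: 0% = assay buffer control wells without compound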
Kir21 sel: mouse Kir2.1 off-target activity of KCNK9 modulators; shares compounds with KCNK9 block; Kir2.1 cells, FluxOR thallium flux fluorescence; inhibition, % at 10 µM; actives 4% (n = 4,900); AID 492993;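 active = thallium signal drop more than 5 SD beyond the mean of the no-compound control wells, seen in both duplicate plates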;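 also: signal is fluorescence rise after thallium addition divided by baseline fluorescence; plate controls were assay buffer only for no effect and full block by chlorpromazine control for full effect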
KCNK9 uninduced: second counter-screen for KCNK9 modulators: effect in non-induced cells; actives 40% (n = 4,900); shares compounds with KCNK9 block; non-induced KCNK9-HEK293, FluxOR thallium flux; inhibition, % at 10 µM;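 active = thallium signal drop beyond 5 SD of the untreated control mean, on both duplicate plates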;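 also: plate controls were buffer only IC0 wells for no effect and SID17386958 at its maximal inhibitory level for full effect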
* hit, by the source's call; i = inactive; . = no result shown. An excerpt weighted towards active compounds, which were near 4.1% of everything screened.

SMILES | hERG rescue | KCC2 mod | KCNQ1 inh | KCNQ1 pot | KCNK9 block | KCNK3 block | KCNK9 inh conf | Kir21 sel | KCNK9 uninduced
CCn1c(/C=C/c2ccc(O)cc2)nc2ccccc2c1=O | -8 | . | i | i | i | i | . | . | .
Cc1c(NS(=O)(=O)c2ccc(NC(=O)CCC(=O)O)cc2)c(=O)n(-c2ccccc2)n1C | -5 | . | i | i | i | i | . | . | .
CCn1c(-c2csc3ccccc23)n[nH]c1=S | -2 | 1 | i | i | i | i | . | . | .
N#Cc1ccc(-c2csc(NNC(=O)c3ccccc3)n2)cc1 | -9 | . | i | i | i | i | . | . | .
Cc1ccc(C(C)NC(=O)/C(C#N)=C\c2c(C)[nH]c3ccccc23)cc1 (stereo not drawn) | -9 | 0.63 | i | i | i | i | i | i | i
CN(C)CCn1c(=O)n(-c2cccc(Cl)c2)c(=O)c2c3c(sc21)CCCCC3 | -12 | 0.73 | i | i | i | i | i | i | i
COc1ccc(CCCc2nnc(SCC(=O)Nc3ccc(C)c(C)c3)o2)cc1 | -7 | -1.1 | i | i | i | i | . | . | .
O=C(Nc1ccccc1)Nc1ccc(Nc2ccccc2)cc1 | -7 | . | i | i | i | i | . | . | .
Nc1nc(-c2nonc2N)no1 | -3 | -0.015 | i | i | i | i | . | . | .
CC(C)(C)c1ccc(OCCOc2ccc(C(C)(C)C)cc2NC=O)c(NC=O)c1 | -9 | -2.8 | i | i | -8.2* | i | 34%* | i | i
CCCNC(=O)c1c(CSc2ccccc2)noc1C(=O)NCc1ccccc1 | -9 | -0.031 | i | i | i | i | . | . | .
CC(C)(C)c1ccc(Cn2c(=N)n(CC(O)c3ccco3)c3ccccc32)cc1 (stereo not drawn) | -32 | . | 9* | i | -11* | -12* | 40%* | 43%* | 26%*
CCOC(=O)C1=C(C)N=c2s/c(=C\c3ccc(OCC(=O)O)cc3)c(=O)n2C1c1ccc(OC(C)C)cc1 (stereo not drawn) | -24 | -1 | i | i | i | i | i | i | i
Cc1cccc(C(=O)Nc2sc(-c3ccccc3)cc2C(=O)O)c1 | -22 | 1.3 | i | i | i | i | i | i | i
Fc1ccccc1N1CCN(Cc2cc(-c3ccccc3)on2)CC1 | -5 | . | i | i | i | i | i | i | i
O=C(Nc1ccccc1)Nc1ccc(-n2ccc(C(F)(F)F)n2)cc1 | -19 | 0.12 | 6* | i | -9* | i | 48%* | i | i
CCCn1c(C2CCCN2c2nc(C)cs2)nc2cc(Cl)c(Cl)cc21 (stereo not drawn) | -8 | . | i | i | -9.5* | i | i | i | 34%*
Cc1cccc(CSCCNC(=O)c2ccc(N(C)S(=O)(=O)c3ccccc3)cc2)c1 | -3 | -0.49 | 7* | i | i | i | i | i | i
Cc1ccc2sc(NNC(=O)c3cc(=O)c4ccccc4o3)nc2c1C | -21 | -3.3* | i | i | i | i | i | i | i
O=C(NCCCN1CCOCC1)C(=O)N/N=C/c1ccc(F)cc1 | -2 | -1.1 | i | i | i | i | . | . | .
Cc1sc2ncnc(NCCN3CCOCC3)c2c1C | -4 | 0.32 | i | i | i | i | . | . | .
CCOC(=O)c1c(NC(=O)c2ccccc2C(=O)O)sc2c1CCC2 | -5 | . | i | i | i | i | . | . | .
CSc1nc2ccc3nc(NC(=O)c4ccc(C)cc4)sc3c2s1 | -6 | 1.2 | i | i | i | i | . | . | .
Cc1nc(-n2ncc(C#N)c2N)c2c3c(sc2n1)CCC3 | -7 | . | i | i | i | i | . | . | .
COc1ccc(OC)c(C=Nc2ccccc2-c2nc3ccccc3[nH]2)c1 | -14 | -0.54 | i | i | -8.4* | i | 39%* | i | 28%*
SMILES | hERG rescue | KCC2 mod | KCNQ1 inh | KCNQ1 pot | KCNK9 block | KCNK3 block | KCNK9 inh conf | Kir21 sel | KCNK9 uninduced
O=C(CSc1nnnn1-c1ccc(O)cc1)Nc1ccc(N2CCOCC2)c(Cl)c1 | -4 | . | i | i | i | i | . | . | .
CCOC(=O)C1CC(=O)c2ccccc2C1c1ccccc1 (stereo not drawn) | . | . | . | . | . | i | . | . | .
COc1cccc(N2CCN(CC(=O)NC3=Nc4ccccc4N=C(C)C3c3ccccc3)CC2)c1 (stereo not drawn) | -8 | 0.58 | i | i | -14* | i | 54%* | i | 28%*
O=C(c1ccccc1)c1nn(-c2ccccc2)c2nnc(Cc3ccccc3)c(=O)n12 | -20 | -0.23 | i | i | i | i | i | i | i
C=C1CCN([C@H](C(=O)OCc2cccc(C)c2)C(C)C)S(=O)(=O)c2ccccc21 | -12 | -1 | i | i | -9* | i | 46%* | i | i
Cc1nc(C)c(-c2ccc(SCc3ccc(Cl)cc3)nn2)s1 | -9 | . | i | i | i | i | i | i | i
CCOC(=O)c1c(C)[nH]c(N=Nc2cccc(OC)c2)c1C | -19 | 1 | i | i | -12* | i | 62%* | i | i
COc1ccc(NC(=O)c2oc3ccccc3c2NC(=O)c2ccco2)cc1 | -1 | 0.0035 | i | i | -9.1* | i | i | i | i
O=C(Nc1cccc(-c2csc(-c3ccccc3)n2)c1)c1cccs1 | -6 | . | i | i | -12* | i | 45%* | i | i
COc1cc(OC)cc(C(=O)NCC(=O)N2CCCCC2)c1 | -3 | 1.2 | i | i | i | i | . | . | .
CC(=O)c1ccc(OCCCCCCCOc2ccc(C(C)=O)cc2)cc1 | 0 | . | i | i | -8.8* | i | i | i | i
Cc1cccc2sc(NNC(=O)c3cc(=O)c4ccccc4o3)nc12 | -16 | -1.3 | i | i | i | i | i | i | i
